For one compound, Activity and inhibition results are on record in ChEMBL document CHEMBL4229344 (Eur J Med Chem, 2018).

Assay [1] addresses Receptor-interacting serine/threonine-protein kinase 1 (Homo sapiens) (UniProt Q13546). Nature of the assay: Binding affinity to wild-type human partial length RIPK1 (M1 to K305 residues) expressed in bacterial expression system assessed as residual binding level at 1 uM by Kinomescan method relative to control. A digest of the protocol:
(§1)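 KINOMEscan competition binding against a panel of 468 purified kinases/mutants, compound tested at 1 μM; readout is relative binding activity versus control.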

Assay [2] deals with Serine/threonine-protein kinase MAK (Homo sapiens) (UniProt P20794). Nature of the assay: Binding affinity to wild-type human partial length MAK (M1 to P314 residues) expressed in bacterial expression system assessed as residual binding level at 1 uM by Kinomescan method relative to control. A digest of the protocol:
(§2)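 Kinome-wide competition binding screen against a panel of 468 purified kinases/mutants, with the test compound at a single concentration of 1 μM. Read-out is the relative binding activity of each kinase in the presence of compound.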

Assay [3] concerns the target Tyrosine-protein kinase Lck (Homo sapiens) (UniProt P06239). Briefly: Binding affinity to wild-type human partial length LCK (R207 to P509 residues) expressed in bacterial expression system assessed as residual binding level at 1 uM by Kinomescan method relative to control.
The target of assay [4] is TRAF2 and NCK-interacting protein kinase (Homo sapiens) (UniProt Q9UKE5). Nature of the assay: Binding affinity to wild-type human partial length TNIK (D4 to K311 residues) expressed in bacterial expression system assessed as residual binding level at 1 uM by Kinomescan method relative to control. A digest of the protocol:
as §1

Assay [5] addresses Serine/threonine-protein kinase PAK 3 (Homo sapiens) (UniProt O75914). Nature of the assay: Binding affinity to wild-type human full length PAK3 (M1 to R544 residues) expressed in bacterial expression system assessed as residual binding level at 1 uM by Kinomescan method relative to control. Put shortly: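 KINOMEscan competition binding against 468 purified kinases/mutants, test compound at 1 µM; residual binding relative to control.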

The test system of assay [6] is Mast/stem cell growth factor receptor Kit (Homo sapiens), P10721 [D816V]. Nature of the assay: Binding affinity to human partial length KIT D816V mutant (I571 to D952 residues) expressed in bacterial expression system assessed as residual binding level at 1 uM by Kinomescan method relative to control. A digest of the protocol: (§3)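 Kinome-wide single-concentration binding screen (KINOMEscan) at 1 μM against a panel of 468 purified kinases and mutants. Read-out is relative binding of each kinase compared with control. Selectivity across the panel was summarised as an S(10) score.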

The target in assay [7] is Tyrosine-protein kinase ABL1 (Homo sapiens, UniProt P00519). Nature of the assay: Binding affinity to wild-type human non-phosphorylated ABL1 (S229 to K512 residues) expressed in mammalian expression system assessed as residual binding level at 1 uM by Kinomescan method relative to control. Put shortly:
(§4)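 Single-concentration KINOMEscan (DiscoverX) binding screen at 1 μM against a panel of 468 purified kinases and mutants. The read-out is binding relative to control.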

Assay [8] relates to Phosphatidylinositol 4,5-bisphosphate 3-kinase catalytic subunit alpha isoform (Homo sapiens), P42336 [C420R]. Nature of the assay: Binding affinity to human partial length PIK3CA C420R mutant (R108 to N1068 residues) expressed in mammalian expression system assessed as residual binding level at 1 uM by Kinomescan method relative to control. A digest of the protocol: as §3

The target of assay [9] is Platelet-derived growth factor receptor alpha (Homo sapiens, UniProt P16234). Nature of the assay: Inhibition of PDGFRalpha in human EOL-1 cells assessed as decrease in STAT3 phosphorylation at Y705 residue up to 300 nM after 2 hrs by Western blot analysis. The class given is cell-based.
The target in assay [10] is LIM domain kinase 2 (Homo sapiens) (UniProt P53671). Briefly: Binding affinity to wild-type human full length LIMK2 (M1 to P638 residues) expressed in bacterial expression system assessed as residual binding level at 1 uM by Kinomescan method relative to control. A digest of the protocol:
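Single-concentration (1 μM) competition-binding screen run by KINOMEscan against a panel of 468 purified kinases and mutants. The read-out is the relative binding activity of the test compound to each kinase.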

The target of assay [11] is Receptor-type tyrosine-protein kinase FLT3 (Homo sapiens) (UniProt P36888). Nature of the assay: Binding affinity to wild-type human partial length FLT3 (V592 to Y969 residues) expressed in bacterial expression system assessed as residual binding level at 1 uM by Kinomescan method relative to control.
Assay [12] concerns the target Serine/threonine-protein kinase VRK2 (Homo sapiens) (UniProt Q86Y07). Briefly: Binding affinity to wild-type human partial length VRK2 (M1 to T336 residues) expressed in mammalian expression system assessed as residual binding level at 1 uM by Kinomescan method relative to control.
The target in assay [13] is Cyclin-dependent kinase-like 3 (Homo sapiens) (UniProt Q8IVW4). Briefly: Binding affinity to wild-type human partial length CDKL3 (M1 to D327 residues) expressed in bacterial expression system assessed as residual binding level at 1 uM by Kinomescan method relative to control. Put shortly:
as §2

For assay [14], the target named is Ribosomal protein S6 kinase alpha-5 (Homo sapiens) (UniProt O75582). Nature of the assay: Binding affinity to wild-type human partial length C-terminal RPS6KA5 kinase domain 2 (V390 to T718 residues) expressed in bacterial expression system assessed as residual binding level at 1 uM by Kinomescan method relative to control.
The target in assay [15] is Serine/threonine-protein kinase Sgk3 (Homo sapiens) (UniProt Q96BR1). Briefly: Binding affinity to wild-type human partial length SGK3 (M119 to L496 residues) expressed in mammalian expression system assessed as residual binding level at 1 uM by Kinomescan method relative to control. Put shortly: as §1
For assay [16], the target named is Serine/threonine-protein kinase Nek11 (Homo sapiens) (UniProt Q8NG66). Nature of the assay: Binding affinity to wild-type human partial length NEK11 (M1 to E313 residues) expressed in mammalian expression system assessed as residual binding level at 1 uM by Kinomescan method relative to control.
Assay [17] deals with Dual specificity tyrosine-phosphorylation-regulated kinase 1A (Homo sapiens) (UniProt Q13627). Briefly: Binding affinity to wild-type human partial length DYRK1A (H129 to S509 residues) expressed in mammalian expression system assessed as residual binding level at 1 uM by Kinomescan method relative to control.
Assay [18] concerns the target Serine/threonine-protein kinase Nek10 (Homo sapiens) (UniProt Q6ZWH5). Briefly: Binding affinity to wild-type human partial length NEK10 (L488 to R809 residues) expressed in mammalian expression system assessed as residual binding level at 1 uM by Kinomescan method relative to control.
The target of assay [19] is Serine/threonine-protein kinase PRP4 homolog (Homo sapiens) (UniProt Q13523). Briefly: Binding affinity to wild-type human partial length PRP4 (D657 to I1007 residues) expressed in bacterial expression system assessed as residual binding level at 1 uM by Kinomescan method relative to control.
Assay [20] concerns the target 3-phosphoinositide-dependent protein kinase 1 (Homo sapiens) (UniProt O15530). Nature of the assay: Binding affinity to wild-type human full length PDPK1 (M1 to Q556 residues) expressed in bacterial expression system assessed as residual binding level at 1 uM by Kinomescan method relative to control. A digest of the protocol: as §4
Assay [21] deals with Hepatocyte growth factor receptor (Homo sapiens) (UniProt P08581). Nature of the assay: Binding affinity to wild-type human partial length MET (D1010 to S1367 residues) expressed in bacterial expression system assessed as residual binding level at 1 uM by Kinomescan method relative to control.

The source made the active and inactive calls. No cut-off for these calls is given here.

Cyclin-dependent kinase-like 3 (Homo sapiens), sequence (Q8IVW4 whole entry, looked up, the tested form may be a part): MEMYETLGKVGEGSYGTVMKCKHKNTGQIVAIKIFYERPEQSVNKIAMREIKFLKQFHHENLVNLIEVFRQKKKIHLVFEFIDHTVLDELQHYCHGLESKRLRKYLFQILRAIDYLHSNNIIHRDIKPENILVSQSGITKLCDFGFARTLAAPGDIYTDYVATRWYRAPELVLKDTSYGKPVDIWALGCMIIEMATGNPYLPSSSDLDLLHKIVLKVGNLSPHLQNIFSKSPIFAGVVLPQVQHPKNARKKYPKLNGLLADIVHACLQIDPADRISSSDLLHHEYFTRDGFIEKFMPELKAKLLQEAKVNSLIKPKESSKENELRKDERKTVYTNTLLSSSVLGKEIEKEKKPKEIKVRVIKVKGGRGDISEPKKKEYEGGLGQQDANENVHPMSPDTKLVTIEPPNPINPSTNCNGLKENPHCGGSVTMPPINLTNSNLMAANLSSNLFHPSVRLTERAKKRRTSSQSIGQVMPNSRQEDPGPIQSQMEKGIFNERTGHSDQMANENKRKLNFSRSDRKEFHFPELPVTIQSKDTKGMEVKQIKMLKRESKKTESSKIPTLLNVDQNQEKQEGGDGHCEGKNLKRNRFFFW
LIM domain kinase 2 (Homo sapiens), sequence (P53671 whole entry, looked up, the tested form may be a part): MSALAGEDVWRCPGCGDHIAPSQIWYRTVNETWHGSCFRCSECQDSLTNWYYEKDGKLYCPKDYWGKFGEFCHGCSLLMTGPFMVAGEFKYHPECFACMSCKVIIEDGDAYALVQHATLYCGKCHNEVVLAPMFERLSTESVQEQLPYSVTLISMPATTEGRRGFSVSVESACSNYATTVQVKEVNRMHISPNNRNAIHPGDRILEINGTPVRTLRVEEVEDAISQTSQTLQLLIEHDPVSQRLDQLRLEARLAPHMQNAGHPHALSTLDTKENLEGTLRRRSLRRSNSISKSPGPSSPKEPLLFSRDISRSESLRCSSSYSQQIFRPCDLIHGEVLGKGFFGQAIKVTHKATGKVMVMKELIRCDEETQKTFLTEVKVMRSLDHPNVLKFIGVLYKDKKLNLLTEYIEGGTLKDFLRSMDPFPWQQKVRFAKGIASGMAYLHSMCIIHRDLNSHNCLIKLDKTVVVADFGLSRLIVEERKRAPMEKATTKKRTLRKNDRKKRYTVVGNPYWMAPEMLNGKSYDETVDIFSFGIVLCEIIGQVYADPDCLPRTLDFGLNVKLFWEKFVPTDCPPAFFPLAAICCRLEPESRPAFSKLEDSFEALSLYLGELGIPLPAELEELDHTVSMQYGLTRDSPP
Serine/threonine-protein kinase MAK (Homo sapiens), sequence (P20794 whole entry, the tested form may be a part): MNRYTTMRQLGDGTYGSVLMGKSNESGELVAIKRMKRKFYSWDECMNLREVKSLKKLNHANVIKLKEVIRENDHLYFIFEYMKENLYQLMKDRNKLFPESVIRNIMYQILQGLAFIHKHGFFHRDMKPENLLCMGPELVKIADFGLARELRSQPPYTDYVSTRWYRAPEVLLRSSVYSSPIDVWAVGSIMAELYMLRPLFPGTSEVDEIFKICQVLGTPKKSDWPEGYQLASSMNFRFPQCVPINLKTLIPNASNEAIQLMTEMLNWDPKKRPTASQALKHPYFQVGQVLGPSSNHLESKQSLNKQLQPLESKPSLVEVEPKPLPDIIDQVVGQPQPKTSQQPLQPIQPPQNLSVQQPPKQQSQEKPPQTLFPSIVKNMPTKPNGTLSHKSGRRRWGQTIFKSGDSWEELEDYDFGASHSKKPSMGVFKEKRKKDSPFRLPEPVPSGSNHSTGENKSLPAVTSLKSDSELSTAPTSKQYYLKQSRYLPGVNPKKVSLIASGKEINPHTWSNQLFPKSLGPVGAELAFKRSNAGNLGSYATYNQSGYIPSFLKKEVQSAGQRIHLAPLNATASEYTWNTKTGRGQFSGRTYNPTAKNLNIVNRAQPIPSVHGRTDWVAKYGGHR
Serine/threonine-protein kinase Nek10 (Homo sapiens), sequence (Q6ZWH5 whole entry, the tested form may be a part): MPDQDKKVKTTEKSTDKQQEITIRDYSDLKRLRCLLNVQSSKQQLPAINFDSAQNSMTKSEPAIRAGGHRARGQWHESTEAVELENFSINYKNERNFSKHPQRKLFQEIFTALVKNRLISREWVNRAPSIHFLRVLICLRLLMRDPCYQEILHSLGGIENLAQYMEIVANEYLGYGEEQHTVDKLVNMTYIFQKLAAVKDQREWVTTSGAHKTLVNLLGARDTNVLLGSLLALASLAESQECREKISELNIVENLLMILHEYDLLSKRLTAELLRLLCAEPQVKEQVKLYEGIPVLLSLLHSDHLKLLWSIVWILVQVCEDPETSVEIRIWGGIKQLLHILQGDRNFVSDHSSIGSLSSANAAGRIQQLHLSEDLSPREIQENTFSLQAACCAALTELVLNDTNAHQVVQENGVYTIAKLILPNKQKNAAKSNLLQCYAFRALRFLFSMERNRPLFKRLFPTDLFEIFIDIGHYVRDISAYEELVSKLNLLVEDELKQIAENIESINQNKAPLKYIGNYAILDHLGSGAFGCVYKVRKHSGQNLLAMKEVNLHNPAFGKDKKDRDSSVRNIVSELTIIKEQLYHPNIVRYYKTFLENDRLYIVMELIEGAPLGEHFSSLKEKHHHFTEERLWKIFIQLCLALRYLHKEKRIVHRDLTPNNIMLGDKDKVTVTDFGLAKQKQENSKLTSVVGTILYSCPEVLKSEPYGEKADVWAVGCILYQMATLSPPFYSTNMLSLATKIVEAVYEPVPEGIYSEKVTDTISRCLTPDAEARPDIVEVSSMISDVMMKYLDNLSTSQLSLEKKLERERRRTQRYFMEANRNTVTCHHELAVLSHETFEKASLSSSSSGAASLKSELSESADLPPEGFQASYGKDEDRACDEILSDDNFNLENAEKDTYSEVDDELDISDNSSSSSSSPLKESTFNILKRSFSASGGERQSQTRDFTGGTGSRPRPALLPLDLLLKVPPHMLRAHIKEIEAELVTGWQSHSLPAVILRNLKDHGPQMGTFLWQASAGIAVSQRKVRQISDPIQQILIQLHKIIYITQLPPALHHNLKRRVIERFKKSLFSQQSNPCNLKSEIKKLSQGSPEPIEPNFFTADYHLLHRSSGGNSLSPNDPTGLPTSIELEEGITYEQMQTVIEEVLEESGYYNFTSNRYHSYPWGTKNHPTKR
Ribosomal protein S6 kinase alpha-5 (Homo sapiens), sequence (O75582 whole entry, looked up, the tested form may be a part): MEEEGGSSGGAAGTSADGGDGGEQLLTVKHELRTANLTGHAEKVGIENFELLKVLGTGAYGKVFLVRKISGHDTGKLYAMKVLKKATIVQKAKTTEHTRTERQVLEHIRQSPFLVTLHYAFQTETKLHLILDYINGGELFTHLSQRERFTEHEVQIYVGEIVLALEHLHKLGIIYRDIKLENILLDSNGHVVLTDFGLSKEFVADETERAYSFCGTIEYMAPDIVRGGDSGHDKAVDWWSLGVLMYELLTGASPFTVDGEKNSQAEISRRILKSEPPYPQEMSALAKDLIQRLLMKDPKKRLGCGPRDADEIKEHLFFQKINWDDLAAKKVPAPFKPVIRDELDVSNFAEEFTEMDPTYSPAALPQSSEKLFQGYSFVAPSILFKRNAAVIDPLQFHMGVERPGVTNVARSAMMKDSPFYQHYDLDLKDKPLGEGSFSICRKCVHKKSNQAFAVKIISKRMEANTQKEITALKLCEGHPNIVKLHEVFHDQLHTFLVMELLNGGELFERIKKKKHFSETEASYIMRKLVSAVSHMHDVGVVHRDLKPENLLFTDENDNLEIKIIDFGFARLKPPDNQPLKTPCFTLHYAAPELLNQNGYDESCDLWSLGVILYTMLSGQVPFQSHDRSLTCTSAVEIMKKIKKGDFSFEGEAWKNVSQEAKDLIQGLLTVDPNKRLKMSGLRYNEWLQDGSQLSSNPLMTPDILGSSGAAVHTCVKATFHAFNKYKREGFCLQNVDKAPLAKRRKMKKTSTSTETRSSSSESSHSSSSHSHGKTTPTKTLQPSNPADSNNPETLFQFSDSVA
Tyrosine-protein kinase Lck (Homo sapiens), sequence (P06239 2-509 limits assumed): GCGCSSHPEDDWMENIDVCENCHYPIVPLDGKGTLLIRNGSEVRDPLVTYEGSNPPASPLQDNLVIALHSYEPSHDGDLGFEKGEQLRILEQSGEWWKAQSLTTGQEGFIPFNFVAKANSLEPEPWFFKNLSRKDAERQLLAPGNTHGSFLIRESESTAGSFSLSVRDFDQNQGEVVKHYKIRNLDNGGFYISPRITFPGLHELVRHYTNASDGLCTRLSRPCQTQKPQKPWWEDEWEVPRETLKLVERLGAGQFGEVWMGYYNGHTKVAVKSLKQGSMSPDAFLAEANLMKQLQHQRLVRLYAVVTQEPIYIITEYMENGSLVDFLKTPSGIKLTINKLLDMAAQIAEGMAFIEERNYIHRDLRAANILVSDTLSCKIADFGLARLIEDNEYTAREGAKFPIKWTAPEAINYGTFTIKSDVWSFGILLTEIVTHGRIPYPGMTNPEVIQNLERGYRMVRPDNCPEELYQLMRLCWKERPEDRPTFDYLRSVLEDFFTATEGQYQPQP
Serine/threonine-protein kinase Nek11 (Homo sapiens), sequence (Q8NG66 whole entry, the tested form may be a part): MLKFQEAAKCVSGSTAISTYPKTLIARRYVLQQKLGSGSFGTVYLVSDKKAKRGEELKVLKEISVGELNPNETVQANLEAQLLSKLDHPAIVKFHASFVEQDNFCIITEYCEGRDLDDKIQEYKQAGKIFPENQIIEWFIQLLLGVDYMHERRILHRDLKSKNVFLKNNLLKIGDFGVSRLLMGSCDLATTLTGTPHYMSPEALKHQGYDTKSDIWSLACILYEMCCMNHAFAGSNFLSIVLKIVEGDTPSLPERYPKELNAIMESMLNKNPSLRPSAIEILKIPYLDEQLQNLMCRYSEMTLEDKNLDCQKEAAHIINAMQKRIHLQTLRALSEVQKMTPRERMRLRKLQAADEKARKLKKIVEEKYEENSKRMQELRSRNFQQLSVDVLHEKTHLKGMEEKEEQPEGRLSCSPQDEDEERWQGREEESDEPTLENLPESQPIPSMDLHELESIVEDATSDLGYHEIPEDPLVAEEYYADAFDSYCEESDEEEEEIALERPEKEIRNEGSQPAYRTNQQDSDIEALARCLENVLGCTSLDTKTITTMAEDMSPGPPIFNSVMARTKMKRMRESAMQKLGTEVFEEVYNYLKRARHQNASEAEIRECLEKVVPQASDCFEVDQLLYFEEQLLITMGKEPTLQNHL

As to `Cc1ccc(NC(=O)c2ccc(CN(CCN(C)C)C(=O)c3cccnc3)cc2)cc1Nc1nccc(-c2cccnc2)n1`, the Activity turned out to be 89% in [1]; 92% in [2]; 100% in [3]; 83% in assay [4]; 40% in assay [5]; 88% in assay [6]. For the same compound, the Activity in assay [7] stood at 4.9%; in [8], 93%; in assay [10], 100%; in assay [11], 89%; in assay [12] it was 100%; in assay [13] it was 91%. Moreover, the Activity in assay [14] turned out to be 89%; in assay [15], 92%; in [16], 100%; in assay [17], 100%; in assay [18] it was 100%; in [19], 100%. The Activity in assay [20] worked out at 100%; in assay [21], 90%. For the same compound, the inhibition result in assay [9] is “Active”.
